In experiment [1] the test system is HepG2. The experiment can be described thus: Cytotoxicity against human HepG2 cells assessed as inhibition rate at 2.5 uM incubated for 72 hrs by MTT assay relative to control. In kind it is functional. The gist of the method:
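HepG2 exposed to each compound at 2.5 µM-range single concentration for 72 h at 37 °C after overnight attachment in DMEM + 10% FBS; 0.1% DMSO control. MTT 4 h, DMSO solubilisation, A570; inhibition rate = (Ac−As)/(Ac−Ab)×100.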

For experiment [2], the system named is Bel-7402. The experiment can be described thus: Cytotoxicity against human Bel-7402 cells assessed as inhibition of proliferation incubated for 72 hrs by MTT assay. In kind it is functional, cell-based. The conditions noted are these: Bel-7402, 72 h. The gist of the method:
(§1)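 Cells plated at 3×10³/well, grown overnight in DMEM + 10% FBS, then exposed to compounds (DMSO stocks; 0.1% DMSO negative control) for 72 h at 37 °C. MTT (5 mg/mL in PBS, added at 10%) for 4 h, formazan dissolved in DMSO, A570 read. Inhibition = (Ac−As)/(Ac−Ab)×100; IC50 by calculator; ≥3 independent repeats.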

Experiment [3] has as its system A549. The experiment can be described thus: Cytotoxicity against human A549 cells assessed as inhibition of proliferation incubated for 72 hrs by MTT assay. Type of experiment: functional, cell-based. The conditions noted are these: A549, 72 h. The gist of the method:
as §1

Experiment [4] relates to HepG2. The experiment can be described thus: Cytotoxicity against human HepG2 cells assessed as inhibition of proliferation incubated for 72 hrs by MTT assay. Type of experiment: functional, cell-based. To be noted: HepG2, 72 h. The gist of the method:
as §1

Experiment [5] concerns U-251. Nature of the experiment: Cytotoxicity against human U251 cells assessed as inhibition of proliferation incubated for 72 hrs by MTT assay. In kind it is functional, cell-based. To be noted: U-251, 72 h. The gist of the method: as §1

Counter-ions that a name gives are not always drawn. Bounds are passed on as bounds.

Consider `COc1cc(C(=O)c2nc3c(OC)cccc3c(=O)[nH]2)cc(OC)c1OC`, for which, in experiment [1], the inhibition at 2.5 µM came out at 8.1%.

`COc1cc(C(=O)c2nc3cccc(OC)c3c(=O)[nH]2)cc(OC)c1OC`: the inhibition at 2.5 µM in experiment [1] was 10.2%. Further, the IC50 was determined as 7.1 µM in experiment [2], 15.4 µM in experiment [3], 9.15 µM in experiment [4] and 19.2 µM in experiment [5].

For the molecule `COc1cc(C(=O)c2nc3c(F)cccc3c(=O)[nH]2)cc(OC)c1OC`, in experiment [1], the inhibition at 2.5 µM amounted to 6.8%.

Take `O=C(c1ccc(OC(F)(F)F)cc1)c1nc2ccccc2c(=O)[nH]1`: the IC50 in experiment [4] is more than 50 µM.

For the molecule `COc1cc(C(=O)c2nc3ccccc3c(=O)n2Cc2nnc(-c3ccco3)o2)cc(OC)c1OC`, in experiment [1], the inhibition at 2.5 µM is 34.4%. Moreover, the IC50 stood at 8.15 µM in experiment [2], 4.62 µM in experiment [3], 7.51 µM in experiment [4] and 15.9 µM in experiment [5].

Turning to `O=C(c1nc2ccccc2c(=O)[nH]1)c1ccccc1C(F)(F)F`, in experiment [4], the IC50 is more than 50 µM.

On to `COc1ccc2c(=O)[nH]c(C(=O)c3cc(OC)c(OC)c(OC)c3)nc2c1`, for which the inhibition at 2.5 µM in experiment [1] was determined as 43.4%. Besides, the IC50 in experiment [2] is 4.13 µM; in experiment [3] it was 12.7 µM; in experiment [4] it was 10.6 µM; in experiment [5] it was 13.7 µM.

Consider `COc1cccc2c1C(=O)c1c(O)c3c(c(O)c1C2=O)C[C@@](O)(C(=O)CO)C[C@@H]3O[C@H]1C[C@H](N)[C@H](O)[C@H](C)O1` [DOXORUBICIN HYDROCHLORIDE], for which the IC50 in experiment [2] amounted to 1.28 µM; in experiment [4], 2.21 µM; in experiment [5], 0.157 µM.

For `O=C(c1ccc(Cl)cc1)c1nc2ccccc2c(=O)[nH]1`, the IC50 in experiment [4] was more than 50 µM.

As to `COc1cc(C(=O)c2nc3cc(F)c(F)cc3c(=O)[nH]2)cc(OC)c1OC`, the inhibition at 2.5 µM in experiment [1] was found to be 1.2%.

With `COc1cc(C(=O)c2nc3cc([N+](=O)[O-])ccc3c(=O)[nH]2)cc(OC)c1OC`, the inhibition at 2.5 µM in experiment [1] stood at 6.9%.

In the case of `CCOc1nc(C(=O)c2cc(OC)c(OC)c(OC)c2)nc2ccccc12`, the inhibition at 2.5 µM in experiment [1] was determined as 32%. The IC50 in experiment [2] is 8.29 µM; in experiment [3], more than 100 µM; in experiment [4] it was 15.6 µM; in experiment [5] it was 10.6 µM.

`COc1cc(C(=O)c2nc3ccccc3c(=O)n2Cc2nnc(-c3ccc(F)cc3)o2)cc(OC)c1OC`: the inhibition at 2.5 µM in experiment [1] came out at 26.3%. The IC50 in experiment [2] came out at 4.86 µM; in experiment [3], 7.66 µM; in experiment [4], 7.07 µM; in experiment [5], 27.5 µM.

`COc1cc(C(=O)c2nc(OC(C)C)c3ccccc3n2)cc(OC)c1OC`: the inhibition at 2.5 µM in experiment [1] turned out to be 10.8%. Moreover, the IC50 in experiment [2] was 4.91 µM; in experiment [3], 7.27 µM; in experiment [4], 7.45 µM; in experiment [5], more than 100 µM.

For `O=C(c1nc2ccccc2c(=O)[nH]1)c1ccccc1OC(F)(F)F`, the IC50 in experiment [4] was more than 50 µM.

`COc1cc(C(=O)c2nc3ccc(F)cc3c(=O)[nH]2)cc(OC)c1OC`: the inhibition at 2.5 µM in experiment [1] amounted to 5.1%.

`COc1ccc(C(=O)c2nc3ccccc3c(=O)[nH]2)cc1`: the IC50 in experiment [4] is more than 50 µM.

As to `COc1cc(C(=O)c2nc3cc(F)ccc3c(=O)[nH]2)cc(OC)c1OC`, the inhibition at 2.5 µM in experiment [1] was 9.7%.

Take `COc1cc(C(=O)c2nc3cccc(Br)c3c(=O)[nH]2)cc(OC)c1OC`: the inhibition at 2.5 µM in experiment [1] is 5.1%.

Regarding `COc1ccc2nc(C(=O)c3cc(OC)c(OC)c(OC)c3)[nH]c(=O)c2c1`, the inhibition at 2.5 µM in experiment [1] turned out to be 4.2%.

On to `COc1ccccc1C(=O)c1nc2ccccc2c(=O)[nH]1`, for which the IC50 in experiment [4] is more than 50 µM.

On to `C#CCn1c(C(=O)c2cc(OC)c(OC)c(OC)c2)nc2ccccc2c1=O`, for which the inhibition at 2.5 µM in experiment [1] amounted to 54.7%. The IC50 in experiment [2] was 5.4 µM; in experiment [3], 7.66 µM; in experiment [4], 4.97 µM; in experiment [5] it was 12.8 µM.

Turning to `C=CCn1c(C(=O)c2cc(OC)c(OC)c(OC)c2)nc2ccccc2c1=O`, the inhibition at 2.5 µM in experiment [1] was found to be 21%. Besides, the IC50 in experiment [2] turned out to be 10.7 µM; in experiment [3], 10.5 µM; in experiment [4] it was 14.1 µM; in experiment [5] it was 13 µM.

For `COc1cc(C(=O)c2nc3ccc(Cl)cc3c(=O)[nH]2)cc(OC)c1OC`, the inhibition at 2.5 µM in experiment [1] is 3.4%.

Regarding `COc1cc(C(=O)c2nc3ccccc3c(=O)n2Cc2nnc(-c3ccc(Cl)cc3)o2)cc(OC)c1OC`, the inhibition at 2.5 µM in experiment [1] amounted to 2.3%.

On to `COc1cc(C(=O)c2nc3cccc(Cl)c3c(=O)[nH]2)cc(OC)c1OC`, for which the inhibition at 2.5 µM in experiment [1] was 3.7%.

Take `COc1cc(C(=O)c2nc3cccc(F)c3c(=O)[nH]2)cc(OC)c1OC`: the inhibition at 2.5 µM in experiment [1] worked out at 9.4%.

For the molecule `COc1cc(C(=O)c2nc3cc(Br)ccc3c(=O)[nH]2)cc(OC)c1OC`, in experiment [1], the inhibition at 2.5 µM turned out to be 17.6%. Further, the IC50 was 4.91 µM in experiment [2], 7.27 µM in experiment [3], 7.45 µM in experiment [4] and more than 100 µM in experiment [5].

As to `COc1cc(C(=O)c2nc3c(Cl)cccc3c(=O)[nH]2)cc(OC)c1OC`, the inhibition at 2.5 µM in experiment [1] was 9.2%.

Consider `COc1cc(C(=O)c2nc3ccccc3c(=O)n2C)cc(OC)c1OC`, for which, in experiment [1], the inhibition at 2.5 µM was 17.4%. Further, the IC50 is 6.34 µM in experiment [2], 20.3 µM in experiment [3], 8.19 µM in experiment [4] and more than 100 µM in experiment [5].

Consider `COc1cc2nc(C(=O)c3cc(OC)c(OC)c(OC)c3)[nH]c(=O)c2cc1OC`, for which, in experiment [1], the inhibition at 2.5 µM amounted to 5.1%.

As to `COc1cc(C(=O)c2nc3ccc(Br)cc3c(=O)[nH]2)cc(OC)c1OC`, the inhibition at 2.5 µM in experiment [1] worked out at 3.4%.

As for `COc1cc(C(=O)c2nc3ccc([N+](=O)[O-])cc3c(=O)[nH]2)cc(OC)c1OC`, the inhibition at 2.5 µM in experiment [1] is 8.8%.

As to `COc1cc(C(=O)c2nc(Cl)c3ccccc3n2)cc(OC)c1OC`, the inhibition at 2.5 µM in experiment [1] is 18.4%. Further, the IC50 in experiment [2] was 6.88 µM; in experiment [3], 7.09 µM; in experiment [4], 10.9 µM; in experiment [5], more than 100 µM.

Consider `O=C(c1ccc(O)cc1)c1nc2ccccc2c(=O)[nH]1` [PENIPANOID C], for which the IC50 in experiment [4] is more than 50 µM.

On to `COc1cc(C(=O)c2nc3c(Br)cccc3c(=O)[nH]2)cc(OC)c1OC`, for which, in experiment [1], the inhibition at 2.5 µM is 1.3%.

`COc1cc(C(=O)c2nc3cc(Cl)ccc3c(=O)[nH]2)cc(OC)c1OC`: the inhibition at 2.5 µM in experiment [1] worked out at 8.2%.

With `O=C(c1ccc(C(F)(F)F)cc1)c1nc2ccccc2c(=O)[nH]1`, the IC50 in experiment [4] was more than 50 µM.

As to `O=C(c1ccc(F)cc1)c1nc2ccccc2c(=O)[nH]1`, the IC50 in experiment [4] is more than 50 µM.

On to `COc1cc(C(=O)c2nc3ccccc3c(=O)n2Cc2nnc(-c3ccc(C)cc3)o2)cc(OC)c1OC`, for which the inhibition at 2.5 µM in experiment [1] stood at 12.6%. Further, the IC50 in experiment [2] stood at 8.88 µM; in experiment [3], 47.1 µM; in experiment [4], 10.5 µM; in experiment [5], 27 µM.

Values taken from ChEMBL document CHEMBL4842335, “Discovery of penipanoid C-inspired 2-(3,4,5-trimethoxybenzoyl)quinazolin-4(3H)-one derivatives as potential anticancer agents by inhibiting cell proliferation and inducing apoptosis in hepatocellular carcinoma cells” (Eur J Med Chem, 2021).
